# Only some compounds are listed: those with a hit (about 3.5% of all), similar ones and a draw of the others.
# bCat nuc transl = modulators of beta-catenin nuclear translocation, primary screen, imaging, HeLa cells, immunofluorescence, high-content. nuclear translocation activity, % at 5 µM. actives 0.3% (n = 190,000). AID 1665, 2009;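 active = nuclear translocation activity above 50% at 5 µM, with a well cell count of 50 or more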;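 also: per-cell ratio of nuclear to cytoplasmic median beta-catenin stain intensity; plate controls were DMSO negative control for no effect and GSK-3 inhibitor IX positive control for full effect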
#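 Test system: human HeLa cells, native beta-catenin. Compound dosing: 5 µM primary single dose, 0.1% DMSO, 0.02–20 µM confirmation series. Incubation: compound exposure 24 h at 37°C. Detection: beta-catenin immunostaining with DAPI counterstain, 20x imaging, 6 fields/well. Read-out basis: Nuclear/cytoplasmic beta-catenin signal ratio, % activation.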
# HMGR II inh = inhibitors of E. faecalis class II HMGR, primary screen, biochemical, Enterococcus faecalis | purified E. faecalis HMGR, NADPH absorbance 340 nm kinetic | inhibition, % at 10 µM | actives 0.41% (n = 190,000);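 active = inhibition above a set limit, the median over all tested compounds plus 3 SD, cut at about 9.5% in these data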;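 also: enzyme runs in reverse so mevalonate oxidation gives rising NADPH absorbance; 0% = complete reaction with DMSO and 100% = background rate lacking mevalonate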
# BB579 growth dn = growth inhibitors of yeast BB579 in restrictive medium, primary screen, yeast lifespan-shortening project, S. cerevisiae; OD615, 48 h; inhibition, % at 10 µM; actives 0.51% (n = 140,000); AID 804, 2007;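 active = inhibition above a set limit, 3 SD over the mean compound inhibition, cut at about 44% in these data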
#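 Test system: S. cerevisiae DeaD strain BB579 yeast; Medium: restrictive CSMM-D medium; Compound: one dose, 10 µM compound with 0.25% DMSO; Incubation: 4 h cell preincubation, 48 h compound exposure, 30 °C humidified; Signal: OD at 615 nm; Benchmarks: amphotericin B at 10 µg/mL as positive control.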
# Yeast lifespan up = compounds extending yeast replicative lifespan, primary screen, S. cerevisiae, OD615. S. cerevisiae growth with nicotinamide; deaD strain in restrictive glucose medium. inhibition of the nicotinamide effect, % at 10 µM. actives 0.68% (n = 130,000). AID 775, 2007;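 active = inhibition above a set limit, placed 3 SD over the median of all compounds, cut at about 26% in these data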;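 also: 0% = nicotinamide-treated wells and 100% = cells grown without nicotinamide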
#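 assay system = DeaD-strain S. cerevisiae | buffer or medium = restrictive glucose medium | reagent = 1.5 mM nicotinamide | compound = 10 µM single point, 0.25% DMSO | incubation = 48 h compound exposure at 30 °C, humidified | signal = OD615 measurement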
# MT stabilizer = microtubule stabilizers in HeLa cells, primary screen, imaging, high-content imaging; HeLa tubulin immunostaining HCS, 24 h; share of cells brighter than vehicle mean+2SD; % tubulin-high responders, % at 10 µM; actives 0.83% (n = 200,000);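 active = plate Z-score above 3 for both tubulin-high and condensed-nucleus cell shares, with cell loss under 80%, at 10 µM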;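 also: anti alpha tubulin signal scored within the nucleus-defined area of each cell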
# RAM inhibit = inhibitors of the yeast RAM network, primary screen, dse1pr::URA3 reporter, 5-FOA selection; inhibition, % at 50 µM; actives 1.8% (n = 190,000); S. cerevisiae dse1pr::URA3 reporter, 5-FOA growth OD615, 2 d; analog-sensitive cbk1-as2 kinase mutant strain;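 active = inhibition above a set limit, 3 SD over mean compound inhibition, cut at about 8.4% in these data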;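 also: 0% = DMSO-only wells with no growth and 100% = 10 µM 1-NA-PP1 full growth; inhibition rescues growth on 5-FOA so higher OD means more RAM inhibition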
# Numbers without * were called inactive; i = inactive; . = no result given.
SMILES,bCat nuc transl,HMGR II inh,BB579 growth dn,Yeast lifespan up,MT stabilizer,RAM inhibit
Cc1c(C(=O)N2CCN(c3ccccn3)CC2)oc2ccccc12,1,-11,-50,-10,3,1
O=C1CCC([N+](=O)[O-])C(c2ccc(Cl)cc2Cl)N1 (stereo not drawn),.,-2,-3,-1,1,-1
CCCCN(CC)S(=O)(=O)c1ccc(C(=O)Nc2nnc(-c3cccs3)o2)cc1,.,-2,-45,-12,3,8.6*
O=C(N/N=C/c1ccccc1Cl)c1[nH]c2ccc(Br)cc2c1-c1ccccc1,94*,3,-20,-2,7,3
C/C(=N\NC(=O)c1nn(C)c(C)c1Br)c1ccc(NC(=O)c2ccc(C)s2)cc1,-1,4,.,.,3,9.2*
Cc1cc(CSc2ccccc2)ccc1NC(=O)COc1ccccc1,0,-3,-27,-5,3,8.6*
O=C(C1CC1c1ccccc1)N1CCN(c2cccc(Cl)c2)CC1 (stereo not drawn),0,-5,-80,-9,5,9.5*
Cc1cccc(OCC(=O)NNC(=O)CCc2ccccc2)c1,-2,53*,.,.,2,0
CCOc1cc(NC(=O)c2ccccn2)c(OCC)cc1NC(=O)c1ccccc1,0,-4,.,.,3,9.7*
CCOC(=O)c1c(C2CC2)csc1NC(=O)COC(=O)CCS(=O)(=O)c1ccc(C)cc1,-1,0,-8,2,4,9.2*
COc1ccc(NC(=O)c2cn(CCC#N)nc2-c2cc3ccccc3o2)cc1,-2,2,.,.,7,2
COc1ccc(C(=O)c2ccc(Cl)cc2)cc1,-8,-2,-29,-23,1,1
COc1ccc(-c2nc3ccccc3c(=O)o2)cc1OC,2,-1,-30,-25,2,0
O=C(COC(=O)c1cccc(S(=O)(=O)NCc2ccccc2)c1)c1ccc2c(c1)OCCO2,0,-5,-41,0,3,7
CN(Cc1nc(-c2cnccn2)no1)C1CC(C)(C)NC(C)(C)C1,0,18*,.,.,1,3
CCn1c2ccccc2c2cc(/C=N/NC(=O)c3ccccc3)ccc21,1,-4,-12,-4,20*,0
Cc1ccsc1/C=C/c1ccc2cccc(O)c2n1,.,-2,17,-6,4,1
O=C(CSCc1c(Cl)cccc1Cl)Nc1ccc2c(c1)OCO2,.,-2,-37,6,3,9.7*
COC(=O)c1ccc([C@@H]2C[C@H]3CN(Cc4cccnc4)C(=O)[C@]34CCCN24)cc1,-3,-2,.,.,2,-1
CNCc1ccccc1OCc1ccc(F)cc1,0,-4,.,.,2,1
O=C(NCCc1c[nH]c2ccccc12)C(=O)Nc1ccccc1,0,-11,.,.,4,2
CN(C1CCCCC1)S(=O)(=O)c1ccc(-c2ccccn2)s1,0,.,.,.,.,.
Cc1cccc(N=C2Sc3nc4c(C)c(C)ccc4cc3CN2CCN2CCOCC2)c1,-2,1,99*,-13,4,1
COC(=O)NCC12CC3CC(C1)CC(CNC(=O)OC)(C3)C2,3,-2,-38,37*,4,1
CCOc1cc(S(=O)(=O)n2cc(-c3ccc(F)cc3)c(N)n2)cc(OCC)c1OCC,.,2,-17,-5,3,9.0*
COC(=O)Cc1ccc2sc(-c3ccccc3)nc2c1,0,-5,-11,-5,3,2
CCN(c1ccccc1)S(=O)(=O)c1cc(C(=O)Nc2ccc(F)c(F)c2)ccc1F,1,2,-26,-2,4,11*
Cc1ccc(N=N/C(=C\O)C(=O)c2ccncc2)cc1,.,-5,5,22,1,-1
Cc1ccc(C(=O)c2c(C)oc3c2C(=O)C(=O)c2ccccc2-3)cc1,-1,-7,70*,-11,6,0
Cc1ccc(Cc2c(C)nc3nc(SCC(=O)NCc4ccco4)nn3c2C)cc1,156*,-2,-32,-3,22*,3

# Screens (PubChem)
